Legend:
[1] = Plasma insulin / serum LY concentrations and organ extraction during the clamp; assay type: in vivo, dog
conscious dogs = assay: Euglycemic clamp with tracer and hepatic balance measurements in conscious dogs; assay type: in vivo, dog; settings: control group (regular human insulin 0.11 nmol/kg/h iv, n=6)
How it was run: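 Conscious dogs had 30 min of basal sampling (90–120 min), then a 5-h euglycemic clamp (120–420 min). Somatostatin and regular human insulin (no priming dose) were given by peripheral vein, glucagon intraportally at basal 0.5 ng ⋅ kg−1 ⋅ min−1, and glucose infused to hold euglycemia. [3H]glucose tracer; Ra from Mari circulatory model; hepatic organ-balance calculations; triglycerides assayed spectrophotometrically; n = 6.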

[2] = cited from earlier work
[3] = cited from earlier work; remark: listed apart in the source
[4] = tested on: patients with type 1 and type 2 diabetes; settings: phase II, patients previously treated with other basal insulins; cited from earlier work
[5] = regular insulin 0.11 nmol/kg/h iv during the clamp, dog

## regular insulin: regular human insulin infused via peripheral vein in the control group
[1]; control group (regular human insulin 0.11 nmol/kg/h iv, n=6)
  Portal vein insulin concentration during the clamp: ~ 50 % of basal
[1]; [5]
  Fractional hepatic extraction: 50 ± 3%
  Fractional renal extraction: 61 ± 3%
Conscious dogs
  Change from baseline in net hepatic glucose balance by 420 min: 10.3 ± 1.4 µmol ⋅ kg^-1 ⋅ min^−1
  Fall of arterial plasma triglyceride concentration below baseline by 420 min: ~ 40%
  Increase in non-HGU over the basal rate in the final hour: 11.1 ± 4.5 µmol ⋅ kg^−1 ⋅ min^−1
  Time to NEFA nadir after the start of the clamp period: ≤ 90 min
Conscious dogs; arterial plasma
  Nadir of NEFA concentrations: 271 ± 57 µmol/L
Conscious dogs; tracer-determined
  Fall from basal in endogenous glucose Ra by the final hour: 8.9 ± 1.9 µmol ⋅ kg^−1 ⋅ min^−1

## insulin degludec
[2]
  T1/2 relative to that of glargine: approximately two times

## insulin: endogenously secreted insulin to which the liver is exposed
[3]
  Hepatic extraction of the insulin to which the liver is exposed: 50–60%

## insulin glargine
[4]
  Body weight change: modest weight gain

— publication PMC5361402 (Diabetes, 2014)
